Assay outcomes as filed in PubChem BioAssay.
DENV2 CPE rescue: inhibitors of DENV2 cytopathic effect, primary screen, cell-based, plate reader, single concentration; DENV2-infected cells, cytopathic effect rescue; AID 651640, 2012; CPE inhibition, % at 9.99 µM; actives 1.7% (n = 350,000); in the data active = CPE inhibition above about 20%, passing the limit was not always enough; inconclusive = no clear call, values can overlap the other calls; tested in BHK-21 cells;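 note: 0% = median of neutral control wells and 100% = median of positive control wells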
CaV13 FRET inh: Primary screen for inhibitors of IQ motif and Ca2+-dependent inactivation inhibitor domain binding in CACNA1D, Förster resonance energy transfer in living cells, …. HEK cells, CFP/YFP FRET ICDI-IQ, plate reader, 10 min; percent FRET-ratio fall versus neutral wells. actives 0.098% (n = 340,000). inhibition, % at 12.3 µM;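 active = mean replicate inhibition of at least 30% and at least 1% of replicates passing that level; inconclusive = only one of the two criteria is met; inactive = neither criterion is met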;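 note: 0% = median of the neutral control wells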
Xi reactivation: activators of inactive X chromosome reactivation, primary screen, imaging, XiGFP fibroblasts, GFP high-content imaging, set 2. XiGFP mouse fibroblasts, % GFP-positive cells imaging, 3 d; cells co-treated with 5-aza-dC sensitizer; scaled so ellipticine positive control = 100%. activation, % at 7.58 µM. actives 0.055% (n = 360,000). AID 743238, 2013;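 active = mean normalized replicate activation at least 10% and every replicate at or above 10%; inconclusive = only one of the two criteria met; inactive = mean below 10% and not all replicates reach 10%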;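 note: 0% = median of on-plate neutral control wells and 100% = ellipticine 6 µM median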
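System: SV40-immortalized XiGFP fibroblast cells, line 68-5-11 / Incubation: 3-day compound exposure, then 15 min fixation at room temperature / Compound: single concentration per compound, delivered by pin transfer / Buffer or medium: DMEM plus 5-aza-dC sensitizer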
CASP6 VEID inh: human caspase-6 inhibitors, primary screen, biochemical, VEID-R110 fluorescence, single point, set 2 | purified caspase-6, Z-VEID-R110 cleavage fluorescence | inhibition, % at 12.5 µM | actives 0.53% (n = 350,000) | AID 686996, 2013;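 active = mean inhibition across replicates at least about 35%, with every replicate also reaching that limit, limit read from the data; inconclusive = only one of the two criteria met; inactive = neither criterion met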;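 note: 0% = median of neutral control wells and 100% = no fluorescence left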
Target sequence (P55212 24-179 limits assumed): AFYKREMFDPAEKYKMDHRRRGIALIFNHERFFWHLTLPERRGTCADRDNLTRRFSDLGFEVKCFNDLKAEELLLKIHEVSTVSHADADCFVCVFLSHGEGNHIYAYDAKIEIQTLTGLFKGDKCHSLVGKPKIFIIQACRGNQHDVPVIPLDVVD
Target sequence (P55212 194-293 limits assumed): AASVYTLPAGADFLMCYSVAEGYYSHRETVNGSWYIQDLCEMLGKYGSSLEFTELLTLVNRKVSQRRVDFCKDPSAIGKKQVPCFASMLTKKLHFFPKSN
FN deposition inh: inhibitors of fibronectin matrix deposition, primary screen, AH1F cells, Alexa488-fibronectin fluorescence, plate reader | inhibition, % at 12.6 µM | actives 0.086% (n = 350,000) | AH1F fibroblasts, overnight;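 active = mean inhibition across replicates of 30% or more, regardless of how many single replicates reach that level; inconclusive = mean under 30% yet at least half of replicates reach 30%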;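 note: positive control wells lacked labelled fibronectin entirely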
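test system = AH1F fibroblasts assembling fluorescent fibronectin matrix | quantity = 10000 AH1F cells per well | buffer or medium = DMEM plus 2% serum, read in PBS | doses = single dose, pinned | incubation = 1 h cell attachment, overnight exposure to compound and label | detection = fluorescence at 485 nm excitation, 525 nm emission | read-out basis = inhibition from reduced deposited-fibronectin fluorescence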
The depositor's hits bear a star. Sampled rows, rich in hits. Any-hit rate of the full collection: about 2%.

What do the screens show for `N#C[C@H]1[C@@H](c2ccccc2C2=CCCCC2)[C@H](CO)N1C(=O)CN1CCOCC1`?
DENV2 CPE rescue: 43*; Xi reactivation: 0; CASP6 VEID inh: 0; FN deposition inh: -7

Results for CCCC(=O)N1C[C@@H]2[C@H](c3ccccc31)[C@@H](CO)N2C(=O)Nc1ccccc1 ?
DENV2 CPE rescue: -3; Xi reactivation: 0; CASP6 VEID inh: 0

How did N#Cc1ccc(C(=O)Nc2cc(C3CC3)nn2-c2ccccc2)cc1 do in these assays?
DENV2 CPE rescue: 22*; CaV13 FRET inh: -10; Xi reactivation: 0; CASP6 VEID inh: 0; FN deposition inh: -2

Results for C[C@@H]1CN([C@H](C)CO)C(=O)c2cc(NC(=O)Nc3ccc4c(c3)OCO4)ccc2O[C@@H]1CN(C)S(=O)(=O)c1cccs1 ?
DENV2 CPE rescue: 9; Xi reactivation: 0; CASP6 VEID inh: -2; FN deposition inh: 5

How did COc1ccc([C@H]2C[C@H](n3cc(COC(=O)c4ccccc4)nn3)[C@@H](O)CN2C(=O)C2CCCCC2)cc1 do in these assays?
DENV2 CPE rescue: -1; CaV13 FRET inh: -7; Xi reactivation: 0; CASP6 VEID inh: -4; FN deposition inh: 1

How did C[C@H]1CN([C@@H](C)CO)C(=O)c2cccc(NS(=O)(=O)c3cccs3)c2O[C@H]1CN(C)CC1CCCCC1 do in these assays?
Xi reactivation: -1; FN deposition inh: -2

How did COc1ccc(S(=O)(=O)Nc2ccc3c(c2)C(=O)N([C@@H](C)CO)C[C@H](C)[C@H](CN(C)Cc2ccc(C(=O)Nc4ccccc4N)cc2)O3)cc1 do in these assays?
DENV2 CPE rescue: 23*; Xi reactivation: 0; CASP6 VEID inh: -2

How did C[C@@H]1CN([C@H](C)CO)C(=O)c2cc(NC(=O)c3ccccc3)ccc2O[C@@H](C)CCCCO[C@@H]1CN(C)S(=O)(=O)c1ccc(F)cc1 do in these assays?
DENV2 CPE rescue: 98*; Xi reactivation: 0; CASP6 VEID inh: -1; FN deposition inh: 4

What do the screens show for `CC(=O)Nc1ccc(OCCCN2CCC(C(O)(c3ccccc3)c3ccccc3)CC2)cc1`?
DENV2 CPE rescue: 34*; CaV13 FRET inh: -5; Xi reactivation: 0; CASP6 VEID inh: -13

How did N#Cc1c(NC(=O)c2ccco2)sc2c1CCC2 do in these assays?
DENV2 CPE rescue: 4; Xi reactivation: 0; CASP6 VEID inh: 48*

What do the screens show for `Cc1ccc(-c2ccccc2[C@@H]2[C@H](C#N)N(c3ncc(-c4ccccc4)s3)[C@H]2CO)cc1`?
DENV2 CPE rescue: 2; Xi reactivation: 0; CASP6 VEID inh: -1; FN deposition inh: 4

How did O=C(N[C@@H]1CC[C@H](CCNC(=O)C2CCCCC2)O[C@@H]1CO)c1ccccn1 do in these assays?
DENV2 CPE rescue: 149*; Xi reactivation: 0; CASP6 VEID inh: 0

Results for O=[N+]([O-])c1cc([N+](=O)[O-])c2cccnc2c1Oc1ccccc1O ?
DENV2 CPE rescue: 5; CaV13 FRET inh: -16; Xi reactivation: 1; CASP6 VEID inh: 45*; FN deposition inh: -1

How did CC(=O)Nc1ccc(/C=C(\C#N)C(=O)NCc2ccccc2)cc1 do in these assays?
DENV2 CPE rescue: -1; CaV13 FRET inh: -3; Xi reactivation: 0; CASP6 VEID inh: 6; FN deposition inh: 33*

What do the screens show for `Cc1noc(C)c1S(=O)(=O)Nc1ccc2c(c1)C(=O)N([C@@H](C)CO)C[C@@H](C)[C@H](CN(C)Cc1ccncc1)OCCCC[C@H](C)O2`?
DENV2 CPE rescue: 7; Xi reactivation: 0; CASP6 VEID inh: 3

How did CC(=O)N(C)C[C@H]1Oc2cc(-c3ccncc3)ccc2S(=O)(=O)N([C@H](C)CO)C[C@@H]1C do in these assays?
DENV2 CPE rescue: 19; Xi reactivation: -1; CASP6 VEID inh: -1; FN deposition inh: 0

Results for O=C(NC[C@H]1CC[C@@H]2[C@@H](CN2C(=O)C2CCOCC2)O1)c1cccnc1 ?
DENV2 CPE rescue: 4; CASP6 VEID inh: 3

How did CCOC(=O)C1=CN(CC2CCCO2)C=C(C(=O)OCC)C1c1ccccc1C(F)(F)F (stereo not drawn) do in these assays?
DENV2 CPE rescue: -5; CaV13 FRET inh: 76*; Xi reactivation: 0; CASP6 VEID inh: 4; FN deposition inh: 9

What do the screens show for `COc1ccc(CN(C)C[C@H]2Oc3c(NS(=O)(=O)c4cccs4)cccc3C(=O)N([C@@H](C)CO)C[C@H]2C)cc1`?
DENV2 CPE rescue: -3; Xi reactivation: -1; CASP6 VEID inh: -2; FN deposition inh: -5

What do the screens show for `C/C=C/c1ccc([C@@H]2[C@@H](CO)N(CCC(F)(F)F)C23CN(C(C)=O)C3)cc1`?
DENV2 CPE rescue: 3; Xi reactivation: 0

Results for C(=C(c1ccccc1)c1ccccc1)c1ccccn1 ?
DENV2 CPE rescue: 54*; CaV13 FRET inh: -5; Xi reactivation: 0; FN deposition inh: -3

What do the screens show for `O=C1CCCC(c2ccccc2)N1` (stereo not drawn)?
DENV2 CPE rescue: 60*; CaV13 FRET inh: -5; Xi reactivation: 0; CASP6 VEID inh: 0; FN deposition inh: 6

How did C=CCN1C=C2C(=O)C(C)(OC(=O)c3cccs3)C(=O)C=C2C=C1CCCC(=O)OC (stereo not drawn) do in these assays?
DENV2 CPE rescue: inconclusive; CaV13 FRET inh: -12; Xi reactivation: 0; CASP6 VEID inh: 5; FN deposition inh: -1

Results for COc1ccccc1Cc1c(-c2ccc(F)cc2)nc2ccc(Cl)cn12 ?
DENV2 CPE rescue: -3; CaV13 FRET inh: -3; Xi reactivation: 0; CASP6 VEID inh: 18; FN deposition inh: 13

How did C[C@H](CO)N1C[C@H](C)[C@H](CN(C)C(=O)Nc2ccccc2)Oc2ncc(C#CC(C)(C)O)cc2C1=O do in these assays?
DENV2 CPE rescue: 26*; Xi reactivation: 0; CASP6 VEID inh: -2

What do the screens show for `COc1ccccc1/C=C/C=O`?
DENV2 CPE rescue: 25*; CASP6 VEID inh: 3

How did CCOC(=O)[C@H](O)[C@@H](O)c1cccc([C@H](O)[C@@H](O)C(=O)OCC)c1 do in these assays?
DENV2 CPE rescue: 41*; CaV13 FRET inh: -5; Xi reactivation: 0; FN deposition inh: -5

What do the screens show for `CCCNC(=O)Nc1ccc2c(c1)C(=O)N(C)C[C@H](OC)[C@@H](C)CN(C(=O)C1CCC1)[C@@H](C)CO2`?
DENV2 CPE rescue: 10; Xi reactivation: -1; CASP6 VEID inh: 2; FN deposition inh: 1
